Results on three compounds are retold here after ChEMBL document CHEMBL3826940, “Amphipathicity Determines Different Cytotoxic Mechanisms of Lysine- or Arginine-Rich Cationic Hydrophobic Peptides in Cancer Cells” (J Med Chem, 2016).

Active and inactive are the calls of the source. The rule behind the calls is not given here.

A short description of data set [1]: Cytotoxicity against human 293T cells assessed as cell viability after 24 hrs by MTT assay. The data set is classed as cell-based, HEK-293T. The method, boiled down: (§1)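 MTT viability assay. Cells were seeded at 1 × 10^4 cells/well in complete medium and grown 24 h. Medium was replaced with fresh medium containing peptide over a concentration series and incubated 24 h. MTT (5 mg/mL) was added for 4 h, formazan was dissolved in DMSO, and A490 was read. IC50 was derived from mean ± SD of three independent experiments.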

Data set [2] deals with HeLa. The data set is described as follows: Cytotoxicity against human HeLa cells assessed as cell viability after 24 hrs by MTT assay. The data set is classed as functional, cell-based. The method, boiled down:
as §1

A further data set has as its system HUVEC. The data set is described as follows: Cytotoxicity against HUVEC assessed as cell viability after 24 hrs by MTT assay. The data set is classed as cell-based, Homo sapiens. The method, boiled down: as §1
The subject of a further data set is MCF7. The data set is described as follows: Cytotoxicity against human MCF7 cells assessed as cell viability after 24 hrs by MTT assay. The data set is classed as functional, cell-based. The method, boiled down: as §1
Data set [3] is described as follows: Cytotoxicity against HLF assessed as cell viability after 24 hrs by MTT assay. Set-up: species or system Homo sapiens. The method, boiled down:
as §1

For another data set, the system named is A549. The data set is described as follows: Cytotoxicity against human A549 cells assessed as cell viability after 24 hrs by MTT assay. The data set is classed as functional, cell-based. The method, boiled down: as §1
A short description of data set [4]: Hemolytic activity in mouse RBC at 0.39 to 50 uM after 1 hr. The following applies: erythrocyte. In kind it is ADME, cell-based. The method, boiled down: (§2)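 Heparinized fresh mouse blood: RBCs were washed three times in 0.9% saline and diluted to 4.0 × 10^8 cells/mL. Peptides at various concentrations were incubated with the RBCs 1 h at 37 °C. After centrifugation at 1000 rpm for 10 min, supernatant absorbance was read at 540 nm, with 1% Triton X-100 set as 100% hemolysis.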

The test system of data set [5] is HeLa. In words: Drug uptake in human HeLa cells at 5 uM after 15 mins using iridium dye labeled compound by confocal microscopic method. In kind it is ADME, cell-based. The following applies: 0.25 h. The method, boiled down: (§3)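 Peptides were labelled at the N-terminal His with [Ir(ppy)2(H2O)2]OTf: 200 μM each, mixed 1:1 in PBS, 2 h at 37 °C in the dark. HeLa cells (1 × 10^5 per dish, grown 24 h) were exposed to 5 μM labelled peptide. Live-cell confocal images were taken at 0, 5 and 15 min (excitation 403 nm, emission 500–560 nm).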

Data set [6] relates to HeLa. The data set is described as follows: Cytotoxicity against human HeLa cells assessed as lethality at 5 uM at 0 degC after 30 mins by MTT assay. The data set is classed as functional, cell-based. The method, boiled down:
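HeLa cells were incubated with peptide over a range of concentrations at 0 or 37 °C for 30 min. Lethality was then measured by MTT, with A490 read after DMSO solubilization.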

The test system of data set [7] is HeLa. The data set is described as follows: Induction of morphological changes in human HeLa cells assessed as membrane fragmentation at 5 uM after 30 mins by microscopic method. The data set is classed as functional, cell-based. The method, boiled down:
(§4)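 HeLa cells were co-incubated with 5 μM peptide for 30 min. Morphology was then examined under the microscope.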

Data set [8] can be described thus: Hemolytic activity in mouse RBC after 1 hr. The conditions noted are these: red blood cells. The data set is classed as ADME, cell-based, Erythrocyte. The method, boiled down:
as §2

Data set [9] can be described thus: Drug uptake in plasma membrane of human HeLa cells at 5 uM after 2 to 30 mins using iridium dye labeled compound by confocal microscopic method. In kind it is ADME, cell-based. The method, boiled down: as §3
The test system of data set [10] is HeLa. The data set is described as follows: Induction of apoptosis in human HeLa cells assessed as caspase-3 activation at 5 uM measured up to 4 hrs by caspase-glo assay. The data set is classed as functional, cell-based. The method, boiled down:
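Cells in 96-well plates were exposed to 5 μM peptide for 5, 10, 15 or 30 min, or 1, 2, 3 or 4 h. Caspase-Glo 3/7 reagent was added, the plate shaken 30 s and incubated 2 h at room temperature, and luminescence was read.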

Data set [11] relates to HeLa. The data set is described as follows: Cytotoxicity against human HeLa cells assessed as cell mortality at 5 uM after 5 mins by MTT assay. The data set is classed as functional, cell-based.
For data set [12], the system named is HeLa. In words: Induction of morphological changes in human HeLa cells assessed as membrane leakage at 5 uM after 30 mins by microscopic method. In kind it is functional, cell-based. The method, boiled down:
as §4

The subject of data set [13] is HeLa. In words: Cytotoxicity against human HeLa cells assessed as cell mortality at 5 uM after 5 mins by Hoechst 33342/propidium iodide staining-based assay. In kind it is functional. The method, boiled down:
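HeLa cells treated with 5 μM peptide were co-stained with Hoechst 33342 (stains all nuclei) and propidium iodide (stains only membrane-compromised cells). Fluorescence imaging was done at time points up to 30 min.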

For H-HGGKLLKLLKLKKLLKL-NH2, the Activity entry in data set [1] (human, hek-293t) is reported as “Non-toxic”; in the data set on HUVEC (human, huvec) it was “Non-toxic”; in [3] (human, hlf), “Non-toxic”; in data set [4], “Non-toxic”. The IC50 in the data set on HeLa [2] was determined as 34.5 µM. Besides, the result with MCF7 and with A549 was inactive.

As to `CC(C)C[C@@H](NC(=O)[C@@H](CCCNC(=N)N)NC(=O)[C@@H](CC(C)C)NC(=O)[C@@H](CC(C)C)NC(=O)[C@@H](CCCNC(=N)N)NC(=O)[C@@H](CCCNC(=N)N)NC(=O)[C@@H](CC(C)C)NC(=O)[C@@H](CCCNC(=N)N)NC(=O)[C@@H](CC(C)C)NC(=O)[C@@H](CC(C)C)NC(=O)[C@@H](CCCNC(=N)N)NC(=O)[C@@H](CC(C)C)NC(=O)[C@@H](CC(C)C)NC(=O)[C@@H](CCCNC(=N)N)NC(=O)CNC(=O)CNC(=O)[C@H](N)Cc1cnc[nH]1)C(N)=O`, in the data set with HeLa [2], the IC50 turned out to be 4.1 µM. Also, in the data set with HeLa [5], the Drug uptake entry was “Active”.

Regarding H-HGGRLLRLLRRLLRLLR-NH2, the result with HeLa [6], in the data set with HeLa [7], in the data set on HeLa [11], in the data set with HeLa [12] and in the data set with HeLa [13] was Active. Moreover, the IC50 in data set [1] (Homo sapiens, HEK-293T) is 9.6 µM; with HeLa [2], 3.7 µM; in the data set on HUVEC (Homo sapiens, HUVEC) it was 8.4 µM; in the data set on MCF7 (MCF7, 24 h), 2.5 µM; in data set [3] (Homo sapiens, HLF), 6.3 µM; in the data set on A549 (A549, 24 h), 4.3 µM. The same compound showed an HC50 at 1 h in [8] of 2900 nM. Moreover, in [9], the Drug uptake result was “Active”. In addition, the result in the data set with HeLa [10] was inactive.
